Results: ChEMBL document CHEMBL1250476, “Synthesis and antifungal evaluation of novel triazole derivatives as inhibitors of cytochrome P450 14alpha-demethylase” (2010)
In brackets after ≈: the same amount, converted by molar mass.

What was measured:
Format in all cases: functional
Candida albicans [1] = assay: Antifungal activity against Candida albicans SC5314 after 24 hrs by micro-broth dilution method; conditions: SC5314, 24 h
How it was run: (§1)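 Broth microdilution per NCCLS on Candida albicans. Compounds were dissolved in DMSO, serially diluted in growth medium, inoculated and incubated at 35 °C. Growth was read at 24 h, and MIC80 was taken as the first well with about 80% growth reduction relative to the drug-free control. Values are the mean of three replicates.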

Candida albicans [2] = assay: Antifungal activity against Candida albicans Y0109 after 24 hrs by micro-broth dilution method; conditions: Y0109, 24 h; how it was run: as §1
Cryptococcus neoformans = assay: Antifungal activity against Cryptococcus neoformans after 72 hrs by micro-broth dilution method
How it was run: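 Cryptococcus neoformans tested by NCCLS micro-broth dilution. Compounds were dissolved in DMSO, serially diluted in medium, inoculated and incubated at 35 °C. MIC80 was read at 72 h as the first well showing approximately 80% growth reduction compared with the drug-free well. Values are the mean of three replicate tests.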

Candida parapsilosis = assay: Antifungal activity against Candida parapsilosis by micro-broth dilution method; conditions: Lodderomyces parapsilosis
How it was run: (§2)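 MIC80 by broth microdilution in 96-well format following NCCLS. Compounds were dissolved in DMSO, serially diluted in growth medium, inoculated and incubated at 35 °C. The endpoint was the first well with about 80% growth reduction versus the drug-free well. Values are means of three replicate tests.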

Candida tropicalis = assay: Antifungal activity against Candida tropicalis by micro-broth dilution method; how it was run: as §2
Trichophyton rubrum = assay: Antifungal activity against Trichophyton rubrum by micro-broth dilution method; how it was run: as §2
Kluyveromyces marxianus = assay: Antifungal activity against Candida kefyr by micro-broth dilution method; how it was run: as §2
Aspergillus fumigatus = assay: Antifungal activity against Aspergillus fumigatus by micro-broth dilution method; how it was run: as §2

`OC(Cn1cncn1)(Cn1cncn1)c1ccc(F)cc1F` [FLUCONAZOLE] showed an MIC (Candida albicans [1]) of 0.5 µg/mL (≈ 1.63 µM), an MIC (Candida albicans [2]) of 0.5 µg/mL (≈ 1.63 µM) and an MIC (Cryptococcus neoformans) of 8 µg/mL (≈ 26.1 µM). For the same compound, the MIC (Candida parapsilosis) was 2 µg/mL (≈ 6.53 µM), the MIC (Candida tropicalis) was under 0.125 µg/mL and the MIC (Trichophyton rubrum) was under 0.125 µg/mL. The MIC (Kluyveromyces marxianus) was 1 µg/mL (≈ 3.27 µM) and the MIC (Aspergillus fumigatus) was over 64 µg/mL.
Compound `CCC(C)n1ncn(-c2ccc(N3CCN(c4ccc(OCC5COC(Cn6cncn6)(c6ccc(Cl)cc6Cl)O5)cc4)CC3)cc2)c1=O` (stereo not given) [ITRACONAZOLE] has an MIC (Candida albicans [1]) of under 0.0625 µg/mL, an MIC (Candida albicans [2]) of 0.0625 µg/mL (≈ 0.0886 µM) and an MIC (Cryptococcus neoformans) of 0.125 µg/mL (≈ 0.177 µM). For the same compound, the MIC (Candida parapsilosis) was 0.0625 µg/mL (≈ 0.0886 µM), the MIC (Candida tropicalis) was under 0.0625 µg/mL and the MIC (Trichophyton rubrum) was 0.0625 µg/mL (≈ 0.0886 µM). The MIC (Kluyveromyces marxianus) was 0.0625 µg/mL (≈ 0.0886 µM) and the MIC (Aspergillus fumigatus) was 2 µg/mL (≈ 2.83 µM).
With `CC(=O)N1CCN(c2ccc(OCC3COC(Cn4ccnc4)(c4ccc(Cl)cc4Cl)O3)cc2)CC1` (stereo not given) [KETOCONAZOLE] the MIC (Candida albicans [1]) was under 0.125 µg/mL, the MIC (Candida albicans [2]) was under 0.125 µg/mL and the MIC (Cryptococcus neoformans) was 0.5 µg/mL (≈ 0.941 µM). The MIC (Candida parapsilosis) was under 0.125 µg/mL, the MIC (Candida tropicalis) was under 0.125 µg/mL and the MIC (Trichophyton rubrum) was under 0.125 µg/mL. It also gave an MIC (Kluyveromyces marxianus) of 0.0625 µg/mL (≈ 0.118 µM) and an MIC (Aspergillus fumigatus) of 0.125 µg/mL (≈ 0.235 µM).
In the case of `CN(C/C=C/C#CC(C)(C)C)Cc1cccc2ccccc12` [TERBINAFINE], the MIC (Candida albicans [1]) was 16 µg/mL (≈ 54.9 µM), the MIC (Candida albicans [2]) was 2 µg/mL (≈ 6.86 µM) and the MIC (Cryptococcus neoformans) was 8 µg/mL (≈ 27.5 µM). It also gave an MIC (Candida parapsilosis) of under 0.125 µg/mL, an MIC (Candida tropicalis) of under 0.125 µg/mL and an MIC (Trichophyton rubrum) of under 0.125 µg/mL. For the same compound, the MIC (Kluyveromyces marxianus) was 0.0625 µg/mL (≈ 0.214 µM) and the MIC (Aspergillus fumigatus) was 0.25 µg/mL (≈ 0.858 µM).
For `C[C@@H](c1ncncc1F)[C@](O)(Cn1cncn1)c1ccc(F)cc1F` [VORICONAZOLE], the MIC (Candida albicans [1]) was 32 µg/mL (≈ 91.6 µM), the MIC (Candida albicans [2]) was under 0.125 µg/mL and the MIC (Cryptococcus neoformans) was under 0.125 µg/mL. The MIC (Candida parapsilosis) was under 0.125 µg/mL, the MIC (Candida tropicalis) was under 0.125 µg/mL and the MIC (Trichophyton rubrum) was 0.25 µg/mL (≈ 0.716 µM). The MIC (Kluyveromyces marxianus) was 0.0039 µg/mL (≈ 0.0112 µM) and the MIC (Aspergillus fumigatus) was under 0.125 µg/mL.
